# Only some compounds are listed: those with a hit (about 3.1% of all), similar ones and a draw of the others.
# OX1R antag-1 = OX1R (HCRTR1) antagonists, primary screen, fluorescence, CHO/OX1R cells, Fluo-8 calcium, orexin A | inhibition, % at 5 µM | Orexin/Hypocretin receptor type 1 (Homo sapiens), O43613 | actives 0.43% (n = 330,000) | AID 434989, 2010 | Fluo-8 calcium fluorescence;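 active means inhibition above its plate's threshold, mean inhibition of all tested compounds on the plate plus 3 SD, cut at about 37% in these data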;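 further: 0% = orexin A challenge wells and 100% = SB-334867-A antagonist wells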
# GPR7 antagonist = GPR7 receptor antagonists, primary screen, cell-based, fluorescence, single concentration; Neuropeptides B/W receptor type 1 (Homo sapiens), P48145; GPR7-expressing cells, fluorescence antagonist assay; inhibition, % at 4.4 µM; actives 1.1% (n = 290,000); in the data active means inhibition above about 16%, passing the limit was not always enough;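 further: cells stimulated with the agonist NPW; 0% = agonist with vehicle and 100% = vehicle without agonist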
# OX1R antag-2 = antagonists of human orexin 1 receptor (OX1R); OX1R-expressing cells, FRET antagonist read-out; Orexin/Hypocretin receptor type 1 (Homo sapiens), O43613; AID 485270, 2010; inhibition, % at 6.6 µM; actives 1.8% (n = 330,000); in the data active means inhibition mostly above about 38%, no sharp cut-off; inactive means mostly below about 40%;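 further: 0% = agonist challenge alone and 100% = reference antagonist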
# GalR3 antagonist = GalR3 antagonists in HEK293 cells, primary screen, cell-based, fluorescence readout | Galanin receptor type 3 (Homo sapiens), O60755 | HEK293 GalR3-CNG cAMP membrane potential fluorescence; galR3 body fused to GalR1 C-terminus | inhibition, % at 3 µM | actives 0.44% (n = 360,000) | AID 651719, 2012;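 active means inhibition above the screen-wide average plus 3 SD, cut at about 13% in these data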;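 further: forskolin and galanin both at EC90 stimulate the cells; cAMP rise reported by CNG channel membrane potential dye signal; 0% = forskolin plus galanin with DMSO and 100% = forskolin alone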
# Target sequence (O60755 1-299 limits assumed): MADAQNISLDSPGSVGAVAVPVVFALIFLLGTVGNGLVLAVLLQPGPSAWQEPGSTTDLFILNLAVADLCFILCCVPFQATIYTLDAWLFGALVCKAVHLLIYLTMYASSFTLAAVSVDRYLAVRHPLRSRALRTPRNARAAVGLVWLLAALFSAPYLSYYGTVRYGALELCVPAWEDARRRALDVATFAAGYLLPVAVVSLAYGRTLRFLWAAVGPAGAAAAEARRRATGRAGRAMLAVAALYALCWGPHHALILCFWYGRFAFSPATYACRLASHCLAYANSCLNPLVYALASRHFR
# CHO parental Ca = ATP-evoked calcium signal inhibitors, parental CHO, primary screen, counter-screen for OX1R antagonist project, cell-based, fluorescence, Fluo-8 calcium dye; parental CHO-K1, ATP-induced calcium, Fluo-8 fluorescence; inhibition, % at 5.6 µM; actives 0.63% (n = 330,000); AID 463079, 2010;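 active means inhibition above that plate's mean sample inhibition plus 3 SD, cut at about 26% in these data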;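 further: 0% = ATP-challenged DMSO wells and 100% = DMSO wells without ATP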
#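 Assay system: parental CHO cells; Read-out basis: percent inhibition of ATP-evoked calcium rise, normalized to controls; Benchmarks: ATP and no-ATP DMSO wells; Compound dosing: single nominal dose of 5.6 µM per compound; Signal: Fluo-8 calcium dye fluorescence; Also added: ATP as calcium-mobilizing challenge; Repeats: singlicate.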
# Active calls of the source: *; x = no result shown.
SMILES,OX1R antag-1,GPR7 antagonist,OX1R antag-2,GalR3 antagonist,CHO parental Ca
CCN(C(=O)COC(=O)c1cccnc1SC)C1CCCCC1,31,x,57*,-6,-14
O=c1cc(-c2cccc(F)c2)[nH]c2ccccc12,3,13,4,2,0
CC(C)n1c(=N)c(C(=O)NCCc2ccccc2)cc2c(=O)n3ccccc3nc21,-16,5,55*,-4,-18
O=C(N/N=C/c1cc([N+](=O)[O-])ccc1O)c1cccc2cc[nH]c12,49*,-4,34,-6,57*
CN(CC(=O)N/N=C/c1ccc(F)cc1)S(=O)(=O)c1ccccc1,x,x,x,-7,x
Cc1scc(C(=O)N/N=C/c2ccc([N+](=O)[O-])o2)c1C,-18,-9,51*,-1,-5
CCN(CC)c1ccc(/C=C/c2cc(-c3ccccc3)c3ccccc3n2)cc1,5,2,6,-5,38*
O=C(COC(=O)COc1ccccc1)NC12CC3CC(CC(C3)C1)C2,7,x,10,-5,-1
CC1(CO)COC2(OC1)C(=O)Nc1ccccc12 (stereo not given),x,x,x,0,x
O=c1cc(-c2ccccc2)c2cc(Cl)c(O)c(CN3CCOCC3)c2o1,-4,-12,65*,-5,-4
Cc1ccc(S(=O)(=O)NC2CCCC2)cc1C,0,2,12,-1,0
COc1ccccc1C(=O)N1CCN(C(=O)[C@@H](Cc2ccccc2)NC(=O)[C@H]2O[C@@H](n3cnc(C(N)=O)n3)[C@H](O)[C@@H]2O)CC1,x,x,x,-6,x
Cc1nc(Nc2ccc3c(c2)OCCO3)c2oc3ccccc3c2n1,-24,-19,55*,-3,-32
COc1cccc(NC2=C(NCCO)C(=O)c3ccccc3C2=O)c1,-29,-2,46*,-9,-15
COc1cccc(-c2nc(CS(=O)(=O)CC(=O)Nc3ccccc3Cl)c(C)o2)c1,5,-4,51*,1,-19
Cc1nnc(-c2ccccc2)c[n+]1[O-],-2,-9,56*,1,3
CC(=O)N1CCN(C(=O)C(Cc2ccccc2)NC(=O)c2ccccc2)CC1 (stereo not given),11,x,5,-6,1
Cc1ccc(C(=O)CSc2cnc3ccccc3n2)cc1C,-8,-7,66*,-5,-10
O=C(COc1ccccc1F)OCC(=O)c1ccc([N+](=O)[O-])cc1,9,x,31*,-5,1
Nc1nonc1C(=O)NCCN=Cc1cc(Cc2ccccc2)cc(Br)c1O,16,-20,12,x,62*
COc1ccc(CCNc2nc3ccccc3n3nnnc23)cc1OC,-29,-10,3,2,-8
CN(c1ccc(OCC(=O)OCC(=O)Nc2ccc(F)cc2)cc1)S(=O)(=O)c1ccc(Cl)cc1,3,-6,20,5,-7
Cc1ccc(-n2ncc3c2CCCC3NC(=O)CCc2cnccn2)cc1C (stereo not given),-16,6,7,-3,-3
CC(C)c1ccc(/C=C/C(=O)Nc2ccc(CN3CCOCC3)cc2)cc1,-14,9,7,-4,-20
Nc1[nH]c(C(=O)c2ccccc2)c(-c2ccc3c(c2)OCO3)c1C(=O)NCCc1c[nH]c2ccccc12,x,x,x,-3,x
SMILES,OX1R antag-1,GPR7 antagonist,OX1R antag-2,GalR3 antagonist,CHO parental Ca
OC(CNCc1ccc(Cl)cc1)(c1ccccc1)c1ccc(F)cc1 (stereo not given),-35,2,19,-5,-31
COCCNC(=O)c1cc2c(=O)n3cccc(C)c3nc2n(Cc2ccncc2)c1=N,-21,-16,49*,-3,-9
CN(C(=O)COC(=O)c1ccc(Cl)s1)C1(C#N)CCCCC1,x,x,x,-2,x
CCN(CC)S(=O)(=O)c1cccc(C(=O)N/N=C/c2ccc([N+](=O)[O-])o2)c1,-16,-2,73*,-6,-5
CCCCCCCCCCCCCCCC[n+]1ccc(/C=N/O)cc1,58*,1,38,1,80*
CCN(c1ccccc1)S(=O)(=O)c1ccc(C(=O)N(CCCN(C)C)c2nc3cc4c(cc3s2)OCO4)cc1,-5,19,5,-4,-17
Cc1cc(C(=O)N/N=C/c2ccc(-c3ccc([N+](=O)[O-])cc3Cl)o2)n[nH]1,-17,-11,10,-7,-12
